Screening results: PubChem BioAssay, several laboratories
This excerpt belongs to a sample that is enriched for hits.
PolyA inhibitor = blocks polyadenylation in yeast reporter cells. AID 1875. 0.02% of 300,000 active. activity score, % at 12 µM. S. cerevisiae SKY197-pL101 polyadenylation reporter, beta-gal luminescence; efflux-impaired pdr1/pdr3 knockout yeast; score 100 = 6 SD above DMSO;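 active = lowest replicate activity score at least 50, where 100 means six control SD above control mean; inconclusive = lowest score under 50 but half or more replicates reach 50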;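 note: yeast exposed to compound for 9 h at 30 °C; higher score means more reporter readthrough which indicates perturbed polyadenylation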
T cruzi inh = T. cruzi replication inhibition | T. cruzi beta-gal in NIH3T3, luminescence, 90 h | inhibition, % (test concentration not listed) | AID 1885 | 1.4% of 300,000 active;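 active = mean inhibition across valid replicates above about 55%, limit read from the data; inconclusive = mean below that limit but half or more replicates reach it; inactive = mean below it, under half of replicates reach it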;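 note: signal also drops with host cell toxicity which is not excluded here; 0% = plate median of DMSO wells and 100% = zero luminescence signal; higher percent means less beta-gal luminescence so fewer parasites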
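Test system: β-gal T. cruzi (Tulahuen C4) inside NIH/3T3 cells / Quantity: 5,000 cells/well / Measured by: luminescence from GalScreen with 0.05% NP40, read after 60 min / Medium: DMEM plus 2% FBS / Measure: parasite load inhibition, % / Reagent: Tulahuen C4 trypomastigotes, 5000/well / Schedule: co-culture of at least 90 h after 3 h attachment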
NALP1 inh = NALP1 inhibition. S. cerevisiae NALP1/ASC/caspase-1 growth, X-gal OD620, 72 h. inhibition, % at 10 µM. 0.61% of 280,000 active; in the data active = inhibition mostly above about 24%, no sharp cut-off; inactive = mostly below about 32%
L major viab = inhibitors of Leishmania major promastigote growth; Leishmania major promastigotes, resazurin fluorescence viability; inhibition, % at 10 µM; 9% of 200,000 active; AID 1063; in the data active = inhibition above about 50%;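 note: promastigotes grown with compound for 44 hours at 28 °C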
NALP3 yeast inh = NALP3 inhibition in yeast | Yeast reconstituted NLRP3/ASC/caspase-1, beta-gal luminescence, 24 h | inhibition, % at 10 µM | 0.39% of 330,000 active;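 active = inhibition of 50% or more; inactive = inhibition below 50%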;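 note: plate controls were induced DMSO wells for no effect and uninduced yeast grown without galactose for full effect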
Calb FLC = affects C. albicans growth with fluconazole; 0.57% of 300,000 active; AID 1979; C. albicans CaCi-2 (fluconazole-resistant clinical isolate) + fluconazole, Alamar Blue growth, 48 h; growth inhibition, % (concentration not given with the values);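 active = growth inhibition above about 58% in most replicates, limit read from the data, passing the limit was not always enough; inconclusive = exactly half the replicates above a set limit; inactive = most replicates below a set limit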;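 note: all wells also contain fluconazole at 8 µg/ml as a sub-toxic cotreatment; 0% = median of DMSO wells and 100% = median of geldanamycin control wells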
The depositor's hits bear a star; ? = inconclusive; / = no result shown.

SMILES	PolyA inhibitor	T cruzi inh	NALP1 inh	L major viab	NALP3 yeast inh	Calb FLC
CCCOc1cccc(C(=O)NC(=S)Nc2cccc(NC(=O)c3ccccc3Cl)c2)c1	16	18	11	97*	18	-3
COCCN1CN(S(=O)(=O)c2ccc(Cl)cc2)c2nc3ccccc3nc21	-13	6	-5	77*	7	-4
CC(C)NCCCCOc1ccccc1-c1ccccc1	11	-8	30	98*	10	-4
Cc1ccc(-n2cc(CN3CCC(CO)(Cc4ccccc4)CC3)cn2)cc1	-5	37	3	80*	26	-23
COCCN1CCCC(CNCc2cn(C)nc2-c2ccc(Oc3ccccc3)cc2)C1 (configuration not stated)	17	43	-4	95*	19	-23
CCOC(=O)N1CCN(C(=O)CN(C2CCCCC2)S(=O)(=O)c2ccc(F)cc2)CC1	-8	0	38*	1	8	7
CCN(CC)C(=O)Cn1cc(C(=O)C(=O)N2CCCc3ccccc32)c2ccccc21	/	/	1	-7	-4	2
COc1ccc(N(C(=O)Cc2cccs2)C(C(=O)NC2CCCC2)c2ccncc2)cc1OC (configuration not stated)	-8	3	4	/	18	-1
CCOC(=O)c1cnc2c(OC)cccc2c1N1CCN(c2ccccc2OC)CC1	-12	9	15	63*	31	7
CCOC(=O)CSc1ccc(-c2nc3cc(C)c(C)cc3[nH]2)cn1	-6	4	13	57*	18	1
CCn1c(SCc2ccccc2)nnc1C1CCN(S(=O)(=O)c2ccc(OC)cc2)CC1	4	18	9	91*	-17	-11
O=C(COC(=O)c1cc(Br)ccc1O)NNC(=O)c1cccs1	/	/	/	/	2	/
NC(=O)c1ccc(NC(=O)CSC(=O)c2ccccc2)cc1	/	/	/	/	0	/
CCOC(=O)c1c(C)n(C)c2ccc(O)c(CN3CCC(C)CC3)c12	8	40	6	61*	16	6
CC1CCC(C(C)C)C(OC(=O)C[n+]2cccc(C(N)=O)c2)C1 (configuration not stated)	-1	-9	17	-4	8	4
CS(=O)(=O)NCCC1=CCCCC1	5	-11	-6	2	3	2
COc1ccccc1C(=O)ON=C1c2ccccc2-c2ccccc21	-40	-8	0	51*	15	-8
Cc1cc(C)cc(Cn2ncc(Cl)c(Cl)c2=O)c1	-8	-23	46	19	/	16
COc1ccc(C2CC(c3ccccc3Cl)Nc3ncnn32)cc1OC (configuration not stated)	0	0	13	76*	3	6
O=C(CCCN1C(=O)/C(=C\c2ccccc2)SC1=S)Nc1ccc(O)cc1C(=O)O	-9	-19	-2	/	5	7
O=C(NCCC(=O)N(CCc1ccccc1)Cc1ccccc1)c1ccc(Br)cc1	13	19	/	/	30	-2
Cn1c(=O)c2c(SCC(=O)N3CCOCC3)nc(-c3ccccc3Cl)nc2n(C)c1=O	12	27	2	/	19	2
Cc1ccc(NCCC#N)cc1C	12	2	18	50*	13	2
O=C(NC(=S)Nc1ccc(N2CCCC2)cc1)c1ccccc1[N+](=O)[O-]	0	30	16	54*	5	-26
CN(CCCNC(=O)c1cc2c(Cl)nc3ccccc3c2s1)Cc1ccccc1	2	69*	20	93*	29	8
SMILES	PolyA inhibitor	T cruzi inh	NALP1 inh	L major viab	NALP3 yeast inh	Calb FLC
Cc1ccc(CNS(=O)(=O)c2c(N)n(C)c(=O)n(C)c2=O)cc1	4	-3	-7	/	6	-2
CCOC(=O)c1[nH]c2ccccc2c1NC(=O)c1ccc2c(c1)OCO2	0	11	40*	0	24	-8
CCCCCCCC[n+]1cccc2c3ccccc3ccc21	-2	68*	11	101*	11	102*
CC1CCN(CC(CS(=O)(=O)c2ccc([N+](=O)[O-])cc2)N2CCC(C)CC2)CC1 (configuration not stated)	-14	0	/	/	24	-18
CN(CCc1ccccn1)C(=O)CCC1CCCN(C(=O)c2cccc(N(C)C)c2)C1 (configuration not stated)	9	-4	5	/	-3	-4
CCN(CC)Cc1ccc(OC)c(Cl)c1	12	21	0	/	-1	8
O=C(CCC(=O)N1CCOc2ccccc21)NCCN1CCOCC1	2	-15	9	/	16	4
Cc1ccccc1NS(=O)(=O)c1cc(OCC(N)=O)c(C)cc1Cl	5	3	0	2	9	118*
COc1ccc(CCNC(=O)Cc2cccs2)cc1	6	2	21	56*	6	-15
COc1ccc(C(=O)OCC(=O)Nc2c(C)n(C)n(-c3ccccc3)c2=O)cc1	/	/	/	/	11	/
CC(C)(CNc1ccc([N+](=O)[O-])cc1C#N)N1CCOCC1	7	5	-16	-7	-3	11
CC(=C/c1ccccc1)/C=N/Nc1nc(N2CCOCC2)nc(N2CCOCC2)n1	16	-39	24	63*	0	22
COc1cc2c(cc1NC(=O)CN1CCN(S(=O)(=O)c3ccccc3F)CC1)oc1ccccc12	7	0	20	-4	21	2
O=C(/C=C/c1ccc([N+](=O)[O-])cc1)Oc1ccc(/C=N/NC(=O)c2ccncc2)cc1	5	55*	-27	/	-3	3
O=C(OCn1ncc(Br)c(Br)c1=O)c1ccc(F)cc1	-88	51	9	100*	1	-11
CCC1CCCCN1CCCNC(=O)CN1C(=O)COc2ccc(S(=O)(=O)N3CCOCC3)cc21 (configuration not stated)	-14	-6	-10	/	21	12
CN(C)CCCN(C(=O)c1ccco1)c1nc(-c2ccc(Cl)cc2)cs1	0	57*	34	/	37	1
O=C(Nc1ccc(C(=O)O)cc1)/C(=C/c1cccc(Br)c1)NC(=O)c1ccco1	-4	-14	11	-9	6	2
Cn1c(-c2ccc(F)cc2)cnc1NCc1cccc(F)c1	-4	-14	35	78*	8	-13
O=C(N/N=C/c1c(O)ccc2ccccc12)c1cccc(C(F)(F)F)c1	0	57*	21	97*	-5	90*
